In ChEMBL document CHEMBL4138134, “Antiplasmodial Chromanes and Chromenes from the Monotypic Plant Species Koeberlinia spinosa” (J Nat Prod, 2018):

Tests used:
Plasmodium falciparum = experiment: Antimalarial activity against chloroquine/mefloquine-resistant Plasmodium falciparum Dd2 measured after 72 hrs by SYBR green1 dye based fluorescence assay; format: functional, organism-based
Procedure, shortened: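 Whole-parasite growth inhibition, 72 h treatment, SYBR Green I fluorescence read-out, IC50 derived. Both fractions and isolated compounds were tested on the chloroquine/mefloquine-resistant Dd2 strain. Artemisinin served as positive control.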

A2780 = experiment: Cytotoxicity against human A2780 cells after 2 days by Alamar blue assay; format: cell-based; conditions: A2780, 48 h
[1] = Plasmodium falciparum, Dd2, 72 h

| SMILES | IC50 (Plasmodium falciparum; [1]) [µM] | IC50 (A2780) [µM] | IC50 (Plasmodium falciparum) [µM] |
| --- | --- | --- | --- |
| C/C(=C/CC/C(C)=C/C(=O)C[C@]1(C)CCc2cc(O)cc(C)c2O1)CO | 24 | > 10 | – |
| COc1cc(C)c2c(c1)CC[C@@](C)(CC(=O)/C=C(\C)CC/C=C(\C)CO)O2 | 24 | > 10 | – |
| C/C(=C/C(=O)C[C@]1(C)CCc2cc(O)cc(C)c2O1)CC/C=C(\C)CO | – | > 10 | – |
| C/C(=C\CC/C(C)=C/C(=O)C[C@]1(C)C=Cc2cc(O)cc(C)c2O1)CO | > 112 | > 10 | – |
| C/C(=C\CC/C(C)=C/C(=O)C[C@]1(C)CCc2cc(O)cc(C)c2O1)CO | > 112 | > 10 | – |
| C/C(=C/CC/C(C)=C\C(=O)C[C@]1(C)CCc2cc(O)cc(C)c2O1)CO | – | > 10 | – |
| C/C(=C\CC/C(C)=C/CC[C@]1(C)C=Cc2cc(O)cc(C)c2O1)CO | – | > 10 | – |
| CC1=CCCC(C)(CC(=O)C[C@]2(C)CCc3cc(O)cc(C)c3O2)OC1 (single isomer, unassigned; diastereomer 1) | – | > 10 | 109 |
| CC1=CCCC(C)(CC(=O)C[C@]2(C)CCc3cc(O)cc(C)c3O2)OC1 (single isomer, unassigned; diastereomer 2) | – | – | 23 |
| C[C@@H]1CC[C@H]2[C@@H](C)C(=O)O[C@@H]3O[C@@]4(C)CC[C@@H]1[C@]32OO4 [ARTEMISININ] | 0.009 | – | – |
